Test results reported in ChEMBL document CHEMBL1131020, “Synthesis of 7,8-(methylenedioxy)-1-phenyl-3,5-dihydro-4H-2, 3-benzodiazepin-4-ones as novel and potent noncompetitive AMPA receptor antagonists” (J Med Chem, 1998).
pIC50: −log10 of the molar value.

Tests used:
Mus musculus = experiment: In vivo anticonvulsant activity in mouse determined by maximum electroshock induced seizure (MES) assay; type: functional
Method in brief: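 Male NSA mice; compound in 10% Tween-80/water, iv, 5 min before test. Corneal electrodes deliver 50 mA, 60 pulses/s, 0.8-ms pulse width, 1-s d.c. Protection means no tonic hindlimb extension >90° within 30 s. Screened at 10 mg/kg (n = 8), then 4–5 doses (n = 15–24/dose). ED50 with 95% CI by Litchfield–Wilcoxon.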

Rattus norvegicus = species: Rattus norvegicus; experiment: In vitro inhibition of AMPA activated current in xenopus oocytes expressing rat cerebral cortex poly(A)+ RNA.; type: functional
Method in brief: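 Two-electrode voltage clamp, holding -70 mV, of Xenopus oocytes injected with ~25 ng rat cerebral cortex poly(A)+ RNA, superfused in Ringer. Baseline current from 10 μM AMPA. Antagonist at increasing concentrations preapplied ~30 s, then coapplied with 10 μM AMPA. IC50 from four-parameter logistic fit to pooled data of 3–4 experiments, mean ± SEM.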

SMILES	pIC50 (Rattus norvegicus)	ED50 (Mus musculus)
COc1cc2c(cc1OC)C(c1ccc(N)cc1)=NNC(=O)C2	3.74	> 10 mg/kg
O=C1Cc2cc3c(cc2C(c2ccccc2)=NN1)OCO3	4.68	12.9 mg/kg
CC1=NN=C(c2ccc(N)cc2)c2cc3c(cc2C1)OCO3 [GYKI-52466]	5.16	4.6 mg/kg

Now from value to compound, other results behind:

pIC50 (Rattus norvegicus)	SMILES	ED50 (Mus musculus)
5.57	Nc1ccc(C2=NNC(=O)Cc3cc4c(cc32)OCO4)cc1	2.8 mg/kg
4.21	O=C1Cc2cc3c(cc2C(c2ccc(F)cc2)=NN1)OCO3	> 10 mg/kg
4.25	O=C1Cc2cc3c(cc2C(c2ccc([N+](=O)[O-])cc2)=NN1)OCO3	> 10 mg/kg
4.82	Cc1ccc(C2=NNC(=O)Cc3cc4c(cc32)OCO4)cc1	16 mg/kg
4.64	COc1ccc(C2=NNC(=O)Cc3cc4c(cc32)OCO4)cc1	
